How the values were obtained:
[1] = molecular target: Insulin-like growth factor 1 receptor (Homo sapiens) (UniProt P08069); assay: Inhibition of IGF-1R assessed as remaining enzyme activity at 3 uM relative to DMSO
Outline: (§1)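 Dundee kinase panel, radiometric: [γ-33P]ATP (800 cpm/pmol) at 5, 20 or 50 μM, at or below each kinase's ATP Km; 10 mM magnesium acetate; robotic, room temperature, 30 min. Reactions started with MgATP, stopped with orthophosphoric acid, spotted onto P81 filters. Inhibitor tested at a single concentration; mean % activity of duplicates relative to DMSO control.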

[2] = molecular target: RAC-beta serine/threonine-protein kinase (Homo sapiens) (UniProt P31751); assay: Inhibition of PKBbeta assessed as remaining enzyme activity at 3 uM relative to DMSO
Outline: (§2)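 Radiometric kinase assay run robotically at room temperature for 30 min. Contained 10 mM magnesium acetate and [γ-33P]ATP (800 cpm/pmol) at 5, 20 or 50 μM, chosen per kinase to be at or below its ATP Km. Reactions were started with MgATP, stopped with orthophosphoric acid and spotted onto P81 filters. Result is mean % activity of duplicates at one inhibitor concentration versus DMSO control.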

[3] = molecular target: Serine/threonine-protein kinase PAK 6 (Homo sapiens) (UniProt Q9NQU5); assay: Inhibition of PAK6 assessed as remaining enzyme activity at 3 uM relative to DMSO; outline: as §2
[4] = molecular target: Maternal embryonic leucine zipper kinase (Homo sapiens) (UniProt Q14680); assay: Inhibition of MELK assessed as remaining enzyme activity at 3 uM relative to DMSO; outline: as §2
[5] = molecular target: MAP kinase-activated protein kinase 5 (Homo sapiens) (UniProt Q8IW41); assay: Inhibition of PRAK assessed as remaining enzyme activity at 3 uM relative to DMSO
[6] = molecular target: MAP/microtubule affinity-regulating kinase 3 (Homo sapiens) (UniProt P27448); assay: Inhibition of MARK3 assessed as remaining enzyme activity at 3 uM relative to DMSO; outline: as §2
MAP/microtubule affinity-regulating kinase 3 (Homo sapiens), sequence (P27448 whole entry, looked up): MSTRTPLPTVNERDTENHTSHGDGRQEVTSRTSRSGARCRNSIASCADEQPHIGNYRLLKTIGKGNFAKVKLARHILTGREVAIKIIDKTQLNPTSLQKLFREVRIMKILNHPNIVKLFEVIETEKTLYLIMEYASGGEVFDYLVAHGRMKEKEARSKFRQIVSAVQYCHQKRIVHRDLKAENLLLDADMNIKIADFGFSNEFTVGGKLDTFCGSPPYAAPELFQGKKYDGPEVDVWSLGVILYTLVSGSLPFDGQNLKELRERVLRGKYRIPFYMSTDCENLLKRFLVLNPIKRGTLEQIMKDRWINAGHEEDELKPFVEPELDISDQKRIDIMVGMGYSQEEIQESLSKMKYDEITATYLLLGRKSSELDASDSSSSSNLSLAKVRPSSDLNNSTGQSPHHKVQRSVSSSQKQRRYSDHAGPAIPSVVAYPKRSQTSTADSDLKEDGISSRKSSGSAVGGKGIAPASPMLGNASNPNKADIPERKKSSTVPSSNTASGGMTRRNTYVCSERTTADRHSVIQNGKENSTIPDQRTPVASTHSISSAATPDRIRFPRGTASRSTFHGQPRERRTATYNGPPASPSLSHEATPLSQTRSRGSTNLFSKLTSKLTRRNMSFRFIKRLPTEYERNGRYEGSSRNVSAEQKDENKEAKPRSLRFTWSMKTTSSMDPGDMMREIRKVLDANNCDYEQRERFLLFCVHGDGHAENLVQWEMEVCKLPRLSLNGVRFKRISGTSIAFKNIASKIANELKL

[7] = molecular target: Serine/threonine-protein kinase PAK 4 (Homo sapiens) (UniProt O96013); assay: Inhibition of PAK4 assessed as remaining enzyme activity at 3 uM relative to DMSO; outline: as §2
[8] = molecular target: Fibroblast growth factor receptor 1 (Homo sapiens) (UniProt P11362); assay: Inhibition of FGF-R1 assessed as remaining enzyme activity at 3 uM relative to DMSO; outline: as §1
[9] = molecular target: Tyrosine-protein kinase CSK (Homo sapiens) (UniProt P41240); assay: Inhibition of CSK assessed as remaining enzyme activity at 3 uM relative to DMSO; outline: as §1
[10] = molecular target: Serine/threonine-protein kinase pim-3 (Homo sapiens) (UniProt Q86V86); assay: Inhibition of PIM3 assessed as remaining enzyme activity at 3 uM relative to DMSO; outline: as §2
[11] = molecular target: Serine/threonine-protein kinase Sgk1 (Homo sapiens) (UniProt O00141); assay: Inhibition of SGK1 assessed as remaining enzyme activity at 3 uM relative to DMSO
Serine/threonine-protein kinase Sgk1 (Homo sapiens), sequence (O00141 whole entry): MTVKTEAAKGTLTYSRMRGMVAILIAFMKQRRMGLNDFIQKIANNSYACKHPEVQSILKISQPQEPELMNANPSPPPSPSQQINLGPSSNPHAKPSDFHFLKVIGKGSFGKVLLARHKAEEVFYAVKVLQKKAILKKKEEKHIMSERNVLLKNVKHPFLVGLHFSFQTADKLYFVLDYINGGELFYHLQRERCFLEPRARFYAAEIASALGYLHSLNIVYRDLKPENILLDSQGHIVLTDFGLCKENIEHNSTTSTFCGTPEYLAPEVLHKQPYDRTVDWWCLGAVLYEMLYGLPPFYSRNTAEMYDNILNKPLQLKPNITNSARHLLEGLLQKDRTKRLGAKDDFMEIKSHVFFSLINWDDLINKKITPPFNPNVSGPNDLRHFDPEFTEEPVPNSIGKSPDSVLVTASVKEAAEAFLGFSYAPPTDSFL

[12] = molecular target: RAC-alpha serine/threonine-protein kinase (Homo sapiens) (UniProt P31749); assay: Inhibition of PKBalpha assessed as remaining enzyme activity at 3 uM relative to DMSO; outline: as §2
[13] = molecular target: Mitogen-activated protein kinase 1 (Homo sapiens) (UniProt P28482); assay: Inhibition of ERK2 assessed as remaining enzyme activity at 3 uM relative to DMSO; outline: as §1
Mitogen-activated protein kinase 1 (Homo sapiens), sequence (P28482 whole entry): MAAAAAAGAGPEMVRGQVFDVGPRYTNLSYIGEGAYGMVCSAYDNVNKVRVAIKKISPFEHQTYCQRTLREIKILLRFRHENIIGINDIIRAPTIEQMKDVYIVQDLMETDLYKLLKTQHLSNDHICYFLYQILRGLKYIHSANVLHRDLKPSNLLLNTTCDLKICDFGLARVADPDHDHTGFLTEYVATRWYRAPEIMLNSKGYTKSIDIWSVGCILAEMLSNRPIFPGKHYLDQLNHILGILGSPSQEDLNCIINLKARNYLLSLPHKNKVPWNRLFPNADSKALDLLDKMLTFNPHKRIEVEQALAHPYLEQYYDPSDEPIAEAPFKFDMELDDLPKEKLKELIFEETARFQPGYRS

[14] = molecular target: Dual specificity mitogen-activated protein kinase kinase 1 (Homo sapiens) (UniProt Q02750); assay: Inhibition of MKK1 assessed as remaining enzyme activity at 1 uM relative to DMSO; outline: as §2
[15] = molecular target: Myosin light chain kinase, smooth muscle (Homo sapiens) (UniProt Q15746); assay: Inhibition of SmMLCK assessed as remaining enzyme activity at 1 uM relative to DMSO
[16] = molecular target: Dual specificity tyrosine-phosphorylation-regulated kinase 1A (Homo sapiens) (UniProt Q13627); assay: Inhibition of DYRK1A assessed as remaining enzyme activity at 1 uM relative to DMSO
[17] = molecular target: Serine/threonine-protein kinase N2 (Homo sapiens) (UniProt Q16513); assay: Inhibition of PRK2 assessed as remaining enzyme activity at 1 uM relative to DMSO
[18] = molecular target: Serine/threonine-protein kinase TBK1 (Homo sapiens) (UniProt Q9UHD2); assay: Inhibition of TBK1 assessed as remaining enzyme activity at 1 uM relative to DMSO
Serine/threonine-protein kinase TBK1 (Homo sapiens), sequence (Q9UHD2 whole entry): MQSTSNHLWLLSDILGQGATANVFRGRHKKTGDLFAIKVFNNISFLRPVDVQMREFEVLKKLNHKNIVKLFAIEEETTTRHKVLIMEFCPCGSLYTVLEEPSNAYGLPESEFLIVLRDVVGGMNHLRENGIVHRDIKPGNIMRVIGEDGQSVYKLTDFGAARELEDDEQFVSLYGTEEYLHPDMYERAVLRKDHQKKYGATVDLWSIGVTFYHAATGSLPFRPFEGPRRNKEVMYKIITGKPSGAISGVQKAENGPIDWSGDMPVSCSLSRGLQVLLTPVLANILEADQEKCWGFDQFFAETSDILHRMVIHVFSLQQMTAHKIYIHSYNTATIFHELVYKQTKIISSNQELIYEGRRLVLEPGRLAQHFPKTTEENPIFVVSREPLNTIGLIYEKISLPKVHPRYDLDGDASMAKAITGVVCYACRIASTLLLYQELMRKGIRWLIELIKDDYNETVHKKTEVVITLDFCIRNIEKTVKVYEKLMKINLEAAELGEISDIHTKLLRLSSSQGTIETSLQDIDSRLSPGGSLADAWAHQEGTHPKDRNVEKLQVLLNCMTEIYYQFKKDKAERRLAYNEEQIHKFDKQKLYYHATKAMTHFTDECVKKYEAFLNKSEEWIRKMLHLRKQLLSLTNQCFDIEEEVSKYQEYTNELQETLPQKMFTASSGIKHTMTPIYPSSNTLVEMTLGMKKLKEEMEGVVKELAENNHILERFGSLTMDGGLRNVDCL

[19] = molecular target: Dual specificity tyrosine-phosphorylation-regulated kinase 2 (Homo sapiens) (UniProt Q92630); assay: Inhibition of DYRK2 assessed as remaining enzyme activity at 1 uM relative to DMSO
Outline: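 Radiometric kinase assay run robotically at room temperature for 30 min, linear in time and enzyme. Conditions: 10 mM magnesium acetate, [γ-33P]ATP (800 cpm/pmol) at 5, 20 or 50 μM per kinase, at or below its ATP Km. Started with MgATP and stopped with orthophosphoric acid, then spotted on P81 filters. Reported as mean % activity of duplicates versus DMSO controls.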

[20] = molecular target: Serine/threonine-protein kinase pim-2 (Homo sapiens) (UniProt Q9P1W9); assay: Inhibition of PIM2 assessed as remaining enzyme activity at 1 uM relative to DMSO
[21] = molecular target: Serine/threonine-protein kinase 26 (Homo sapiens) (UniProt Q9P289); assay: Inhibition of MST4 assessed as remaining enzyme activity at 1 uM relative to DMSO; outline: as §2
Serine/threonine-protein kinase 26 (Homo sapiens), sequence (Q9P289 2-416 limits assumed): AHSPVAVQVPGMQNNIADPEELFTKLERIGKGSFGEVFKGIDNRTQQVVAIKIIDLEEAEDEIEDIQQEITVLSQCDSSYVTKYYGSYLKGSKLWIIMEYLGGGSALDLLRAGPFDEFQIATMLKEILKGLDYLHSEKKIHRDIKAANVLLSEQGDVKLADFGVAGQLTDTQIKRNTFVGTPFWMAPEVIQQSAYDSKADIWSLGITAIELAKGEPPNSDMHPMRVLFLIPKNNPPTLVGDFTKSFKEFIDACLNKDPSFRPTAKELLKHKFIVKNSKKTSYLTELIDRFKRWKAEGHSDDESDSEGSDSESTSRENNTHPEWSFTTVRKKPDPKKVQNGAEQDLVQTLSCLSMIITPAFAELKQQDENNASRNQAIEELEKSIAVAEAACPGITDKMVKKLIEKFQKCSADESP

[22] = molecular target: Mitogen-activated protein kinase kinase kinase 20 (Homo sapiens) (UniProt Q9NYL2); assay: Binding affinity to ZAK assessed as percentage of kinase remaining bound to the bead at 1 uM by T7 phage display based binding assay
Outline: (§3)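 Competition binding assay run by a contract lab. Each kinase was expressed as a fusion to T7 phage, full-length for small kinases and catalytic domain for large ones. Phage were mixed with an immobilized known kinase inhibitor on streptavidin magnetic beads and with test compound at a single 1 μM. Kinase/phage still bound to the beads was quantified by qPCR and expressed as % of DMSO control.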

[23] = molecular target: Vascular endothelial growth factor receptor 3 (Homo sapiens) (UniProt P35916); assay: Binding affinity to FLT4 assessed as percentage of kinase remaining bound to the bead at 1 uM by T7 phage display based binding assay
Outline: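 Kinases expressed as T7 phage fusions (full-length for small kinases, catalytic domain for large). Phage mixed with an immobilized known kinase inhibitor on streptavidin magnetic beads plus test compound at a single 1 μM concentration. Ligand displacement from the ATP site was read by quantitative PCR as % kinase/phage still bead-bound versus DMSO control. Human kinases.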

[24] = molecular target: Protein kinase C alpha type (Homo sapiens) (UniProt P17252); assay: Inhibition of PKCalpha assessed as remaining enzyme activity at 1 uM relative to DMSO
[25] = molecular target: Fibroblast growth factor receptor 3 (Homo sapiens) (UniProt P22607); assay: Binding affinity to FGFR3 assessed as percentage of kinase remaining bound to the bead at 1 uM by T7 phage display based binding assay; outline: as §3
[26] = molecular target: Insulin receptor (Homo sapiens) (UniProt P06213); assay: Inhibition of histidine-tagged IR assessed as remaining enzyme activity at 1 uM relative to DMSO
[27] = molecular target: Rho-associated protein kinase 2 (Homo sapiens) (UniProt O75116); assay: Inhibition of ROCK2 assessed as remaining enzyme activity at 1 uM relative to DMSO

Insulin-like growth factor 1 receptor (Homo sapiens), sequence (P08069 31-736 limits assumed): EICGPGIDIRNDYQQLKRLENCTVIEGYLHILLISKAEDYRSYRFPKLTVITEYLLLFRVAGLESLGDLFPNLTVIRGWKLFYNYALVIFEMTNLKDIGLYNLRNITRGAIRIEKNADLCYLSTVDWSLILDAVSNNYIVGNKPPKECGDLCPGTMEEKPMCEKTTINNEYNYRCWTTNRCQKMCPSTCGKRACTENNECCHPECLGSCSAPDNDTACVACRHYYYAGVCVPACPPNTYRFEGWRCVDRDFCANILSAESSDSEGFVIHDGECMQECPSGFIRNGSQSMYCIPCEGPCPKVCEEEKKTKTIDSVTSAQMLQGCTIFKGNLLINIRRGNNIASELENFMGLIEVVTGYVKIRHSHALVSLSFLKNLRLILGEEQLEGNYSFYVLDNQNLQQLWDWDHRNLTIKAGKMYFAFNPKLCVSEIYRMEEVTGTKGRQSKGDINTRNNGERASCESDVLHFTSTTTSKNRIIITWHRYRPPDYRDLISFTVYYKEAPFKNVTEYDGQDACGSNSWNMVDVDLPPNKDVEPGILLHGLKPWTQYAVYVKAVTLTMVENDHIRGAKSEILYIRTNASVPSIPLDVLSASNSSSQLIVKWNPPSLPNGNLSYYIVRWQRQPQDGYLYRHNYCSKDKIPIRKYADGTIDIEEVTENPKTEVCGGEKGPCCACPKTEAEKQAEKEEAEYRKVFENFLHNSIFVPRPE
Insulin-like growth factor 1 receptor (Homo sapiens), sequence (P08069 741-1367 limits assumed): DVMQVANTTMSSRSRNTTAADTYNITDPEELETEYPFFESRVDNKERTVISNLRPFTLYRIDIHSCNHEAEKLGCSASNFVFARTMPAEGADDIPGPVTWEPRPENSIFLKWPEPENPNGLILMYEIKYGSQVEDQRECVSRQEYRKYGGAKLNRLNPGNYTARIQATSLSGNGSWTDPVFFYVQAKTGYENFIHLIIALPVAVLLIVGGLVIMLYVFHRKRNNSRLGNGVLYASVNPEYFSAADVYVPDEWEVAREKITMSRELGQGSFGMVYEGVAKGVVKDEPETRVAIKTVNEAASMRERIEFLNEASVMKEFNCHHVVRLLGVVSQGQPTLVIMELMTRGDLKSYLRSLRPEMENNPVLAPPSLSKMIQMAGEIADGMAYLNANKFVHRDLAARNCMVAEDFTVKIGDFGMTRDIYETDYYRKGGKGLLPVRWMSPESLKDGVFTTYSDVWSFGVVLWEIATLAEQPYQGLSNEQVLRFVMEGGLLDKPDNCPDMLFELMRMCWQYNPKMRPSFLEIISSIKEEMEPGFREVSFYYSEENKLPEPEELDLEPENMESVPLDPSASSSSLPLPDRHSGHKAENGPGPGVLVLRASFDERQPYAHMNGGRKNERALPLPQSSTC

`COc1ccccc1-n1c(-c2ccccc2C)cn2c3c(=O)[nH]c(=O)n(C)c3nc12` gave an Activity [1] of 106%, an Activity [2] of 104% and an Activity [3] of 90%. For the same compound, the Activity [4] was 89%, the Activity [5] was 87% and the Activity [6] was 111%. For the same compound, the Activity [7] was 93%, the Activity [8] was 90% and the Activity [9] was 72%. The Activity [10] was 111%, the Activity [11] was 124% and the Activity [12] was 97%. The Activity [13] was 91%.

Work on `COc1ccccc1-n1c(-c2cc(O)ccc2C)cn2c3c(=O)[nH]c(=O)n(C)c3nc12` yielded an Activity [14] of 70%, an Activity [15] of 87% and an Activity [16] of 99%. It also gave an Activity [17] of 93%, an Activity [18] of 89% and an Activity [19] of 86%. For the same compound, the Activity [20] was 93%, the Activity [21] was 78% and the Activity [22] was 15%. The Activity [23] was 93%, the Activity [24] was 92% and the Activity [25] was 89%. For the same compound, the Activity [26] was 104% and the Activity [27] was 77%.

Source: ChEMBL document CHEMBL1154183, “Structure-based optimization of potent and selective inhibitors of the tyrosine kinase erythropoietin producing human hepatocellular carcinoma receptor B4 (EphB4)” (J Med Chem, 2009)
